Results from ChEMBL document CHEMBL4513216, “Probing the Open Global Health Chemical Diversity Library for Multistage-Active Starting Points for Next-Generation Antimalarials” (ACS Infect Dis, 2020).

Experiment: Toxicity liver stage against HepG2, at 10uM
Assay type: cell-based
Set-up: test concentration 10 uM, cell line HepG2-A16-CD81EGFP
Conditions: human, HepG2-A16-CD81EGFP cells; read-out: INHIBITION
How it was run: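 Uninfected HepG2-A16-CD81EGFP cells, 3 × 10^3 per well, 1536-well, plated on prespotted compound at 10 μM final, parasite-free screening media added to match infected plates; puromycin 10 μM positive, DMSO 0.5% negative; run in parallel with 48 h PbLuc assay at 37 °C, 5% CO2; viability by CellTiter-Glo luminescence, normalized to controls.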

In the case of `O=C(O)C1CCCN1c1nc(-c2ccc(Cl)c(Cl)c2)cc(C(F)(F)F)n1` (stereo unspecified), the cytotoxicity at 10 µM was 32.1%.

With `c1cc(-c2ccc3c(c2)C2(CCNCC2)CC3)ccn1` the cytotoxicity at 10 µM was 56.9%.

Compound `O=C(NCC1CC1)C12CC(CN1Cc1nccs1)C2` has a cytotoxicity at 10 µM of -4.6%.

With `O=C([C@H]1C[C@H]2OCC[C@H]2N(CC2CC2)C1)N1CCCC1` the cytotoxicity at 10 µM was -0.542%.

Work on `CC(C)c1nnc2ccc(N3CCC(C(=O)Nc4nccs4)CC3)nn12` yielded a cytotoxicity at 10 µM of 42.6%.

`CCC1=NC(SCC(=O)c2ccccc2)c2cc(CC)sc2N1` (stereo unspecified) showed a cytotoxicity at 10 µM of -12.5%.

`Fc1ccccc1-c1nnn(CCCc2nn[nH]n2)n1` showed a cytotoxicity at 10 µM of -4.3%.

`Cc1cc2c(cc1Cl)C=CC1(CCN(CC(=O)NC3CCCC3)CC1)O2` showed a cytotoxicity at 10 µM of 17%.

Work on `CCOc1ccc(CN2CCCC(c3cc4ncccc4[nH]3)C2)cc1` (stereo unspecified) yielded a cytotoxicity at 10 µM of 1.18%.

In the case of `Cc1ccc(Oc2c(F)cccc2OC[C@@H](N)CC(C)C)cc1`, the cytotoxicity at 10 µM was -8.94%.

`Cc1cc2c(=O)n3c(nc2s1)CCN(C(=O)c1sc(C)nc1C)CC3` showed a cytotoxicity at 10 µM of -0.579%.

In the case of `Cc1cc(N(C)CC2COc3ccccc3O2)nc(N)n1` (stereo unspecified), the cytotoxicity at 10 µM was 17.6%.

In the case of `Cc1noc(C)c1C(=O)N(C)C(C)c1cccnc1` (stereo unspecified), the cytotoxicity at 10 µM was 0.363%.

In the case of `CCn1nc2c(cc1=O)CN(c1ncnc3sccc13)CC2`, the cytotoxicity at 10 µM was 47.5%.

In the case of `O=C(Nc1ccncc1)NC1CCN(c2ccccc2OC(F)F)C1` (stereo unspecified), the cytotoxicity at 10 µM was 15.6%.

`N#Cc1c(Cl)nsc1NCc1ccnc(OCC(F)(F)F)c1` gave a cytotoxicity at 10 µM of 12.5%.

For `CC(Cn1ccnc1)NC(=O)N(C)Cc1ccco1` (stereo unspecified), the cytotoxicity at 10 µM was -0.687%.

With `CCC(=O)NC1CCCN(C(=O)c2ccc(OCC3CC3)nc2)C1` (stereo unspecified) the cytotoxicity at 10 µM was 15.2%.

For `CCCC1CCCN(C(=O)Nc2cccnc2OC)CC1` (stereo unspecified), the cytotoxicity at 10 µM was 4.52%.

In the case of `Fc1ccc(CN2CCCC2Cn2cncn2)c2ncccc12` (stereo unspecified), the cytotoxicity at 10 µM was 11.7%.

`CCNC(=O)CN(CC)C(=O)Cc1csc(C(C)C)n1` gave a cytotoxicity at 10 µM of 1.29%.

`CNC(=O)Cc1nc(CNc2ccc(SC)c(F)c2)cs1` showed a cytotoxicity at 10 µM of -1.99%.

`Cc1ccc(-c2ncc(CNc3cnccc3CO)s2)cc1` showed a cytotoxicity at 10 µM of -7.65%.

`CC(Nc1ccc(F)cc1)c1nnnn1-c1ccccc1` (stereo unspecified) gave a cytotoxicity at 10 µM of 1.81%.

Work on `Cc1nc(CN2CCCC(Nc3ncnc4ccsc34)C2)no1` (stereo unspecified) yielded a cytotoxicity at 10 µM of 42.2%.

In the case of `O=C(c1ccc(Br)s1)N1CCN(Cc2ccc(OC(F)(F)F)cc2)CC1`, the cytotoxicity at 10 µM was 23.1%.

In the case of `Cc1n[nH]cc1CNc1ccc2c(c1)CN(C(=O)OC(C)(C)C)CC2`, the cytotoxicity at 10 µM was 14.9%.

For `CC(=O)N1CCC(c2nc3ccc(-c4cccc(F)c4)cn3n2)CC1`, the cytotoxicity at 10 µM was 12.4%.

Compound `O=C1CO[C@@H]2CN(S(=O)(=O)c3ccc(F)cc3)C[C@H]2N1` has a cytotoxicity at 10 µM of 4.59%.

Work on `O=S(=O)(c1ccccc1)N1CCC2(CCCN2Cc2cccc(F)c2)C1` (stereo unspecified) yielded a cytotoxicity at 10 µM of -68.4%.

In the case of `O=C(N1CCCC1)N1C[C@@H]2CN(Cc3ccoc3)CCO[C@@H]2C1`, the cytotoxicity at 10 µM was -76.7%.

For `Cc1ncc(-c2ccnc(NCCO)n2)c(C2CCCCC2)n1`, the cytotoxicity at 10 µM was -11%.

Compound `CCc1ccc(-c2ncc3c(n2)N(C)CCN(CCN(C)C)C3=O)cc1` has a cytotoxicity at 10 µM of -9.52%.

For `CCC(Nc1nc(C)nc2onc(C)c12)c1cccs1` (stereo unspecified), the cytotoxicity at 10 µM was 52.4%.

Work on `COCCc1noc(C2CCCN(c3ncnc4c3CCC4)C2)n1` (stereo unspecified) yielded a cytotoxicity at 10 µM of 19.3%.

For `CCCc1nnc(N2CCC(N3CCCC3)CC2)o1`, the cytotoxicity at 10 µM was -16.3%.

Compound `Cc1nonc1-c1nc(C(C)C)nn1-c1ccc2c(c1)OCO2` has a cytotoxicity at 10 µM of -6.9%.

Work on `COCCC1(C(=O)O)CCCN(C(=O)c2cc(F)ccc2OC)C1` (stereo unspecified) yielded a cytotoxicity at 10 µM of -11.4%.

In the case of `CN1CCCC2(CC1)CCN(C(=O)CCc1ccccc1F)CC2`, the cytotoxicity at 10 µM was -5.95%.

`CN(Cc1ccc(-n2cccn2)cc1)c1cc(N)nc(N)n1` gave a cytotoxicity at 10 µM of 86.7%.

In the case of `O=C(O)[C@@H]1CN(C(=O)Cc2ccccc2Cl)C[C@H]1C1CC1`, the cytotoxicity at 10 µM was 9.53%.

`Cc1ccc2cc(C3(O)CCN(C(=O)CSC(C)C)CC3)ccc2n1` showed a cytotoxicity at 10 µM of 22%.

In the case of `CCN1CCCC1CN(Cc1ccon1)CC1CCN(CCOC)CC1` (stereo unspecified), the cytotoxicity at 10 µM was -0.525%.

Compound `Cc1cc(NCc2cc(C)oc2C(F)(F)F)n2nc(C)cc2n1` has a cytotoxicity at 10 µM of 49.1%.

Compound `Cc1cc(NCc2cc3n(n2)CCCN(C(=O)C2CCC2)C3)nc(N)n1` has a cytotoxicity at 10 µM of -146%.

Compound `COc1ccc(OC)c(C2CCN(c3ccc4cc[nH]c4n3)C2)c1` (stereo unspecified) has a cytotoxicity at 10 µM of -1.6%.

Work on `CCCc1nc(C)c(CNc2nc(C)nc3onc(C)c23)s1` yielded a cytotoxicity at 10 µM of 1.6%.

With `CCCN(Cc1nc2ccccc2[nH]1)Cc1ccccc1OC` the cytotoxicity at 10 µM was -39.6%.

Work on `CCSc1ncc(CN2CCC(O)(CN3CCOCC3)C(C)(C)C2)cn1` (stereo unspecified) yielded a cytotoxicity at 10 µM of 7.49%.

In the case of `COc1cccc(-c2noc3c2CN(c2nc(C)ncc2C)CC3)c1`, the cytotoxicity at 10 µM was 45.1%.

With `O=C(Cc1nc(-c2ccncc2)n[nH]1)N1CCOCC1` the cytotoxicity at 10 µM was -0.749%.

Work on `COC(=O)N1CCCCC1C(=O)N1CCN(c2cccnc2)CC1` (stereo unspecified) yielded a cytotoxicity at 10 µM of -10.6%.

`O=C1[C@@H]2CN(Cc3cc4ccccc4o3)C[C@]2(C(=O)O)CN1CC1CC1` gave a cytotoxicity at 10 µM of -5.22%.

For `CC1CCN(CCCNC(=O)c2ccc(N(C)S(C)(=O)=O)cc2Cl)CC1`, the cytotoxicity at 10 µM was -0.488%.

With `CCc1ccc(C2CC(=O)Nc3c2c(=O)[nH]n3C(C)C)cc1` (stereo unspecified) the cytotoxicity at 10 µM was -6.87%.

In the case of `CN(C)C(=O)c1ccc(C2CCCN2C(=O)c2cccc3c2OCC3)s1` (stereo unspecified), the cytotoxicity at 10 µM was 4.1%.

Compound `COc1cccc(CCC2CCCN(C(=O)c3n[nH]c4c3CCC4)C2)c1` (stereo unspecified) has a cytotoxicity at 10 µM of 4.48%.

`COc1ccccc1CN(C)c1nccc(-c2cn(C)nc2C)n1` gave a cytotoxicity at 10 µM of 53.8%.

With `O=C(c1ccc(C2CCCO2)s1)N1CCN(c2ccccc2F)CC1` (stereo unspecified) the cytotoxicity at 10 µM was -15.1%.

For `CC(C)OCc1ccc(CNc2cncc(-n3cccn3)n2)cc1`, the cytotoxicity at 10 µM was 43.8%.

Compound `Cc1nc(CN2CCCC2c2noc(C3CC3)n2)nc2ccccc12` (stereo unspecified) has a cytotoxicity at 10 µM of -19%.

With `CCCc1ccc(S(=O)(=O)Nc2ccc(=O)n(C)c2)cc1` the cytotoxicity at 10 µM was 43.5%.

Work on `CNc1cc2c(nn1)CCN(C(=O)c1cc(C)n(C3CC3)c1C)C2` yielded a cytotoxicity at 10 µM of -14.4%.

With `Cc1cc(C)n(CC2CN(Cc3nc4ccccc4s3)CCO2)n1` (stereo unspecified) the cytotoxicity at 10 µM was 3.93%.

For `COc1ccccc1OCCN1CCCCC1Cn1cncn1` (stereo unspecified), the cytotoxicity at 10 µM was -32.7%.

Compound `CC1CCCN(Cc2csc(-c3ncccn3)n2)CC1` (stereo unspecified) has a cytotoxicity at 10 µM of 2.73%.

Compound `CC(C)Cc1noc(CN2CCN(CCOc3ccc(Cl)cc3)CC2)n1` has a cytotoxicity at 10 µM of 24%.

Compound `Cc1ccc(O)c(CN(CCCn2ccnc2)Cc2ccc(C)s2)c1` has a cytotoxicity at 10 µM of -25.8%.

With `O=C(O)CCC(=O)N1CCN(CC2CC2)c2ncccc2C1` the cytotoxicity at 10 µM was -101%.

Compound `Fc1ccc(CN2CCC3(CC2)CN(c2ccccn2)CCO3)cc1` has a cytotoxicity at 10 µM of -0.359%.

Work on `O=C(NC1CCC1)[C@@H]1C[C@@H]2CCN(CCc3ccccc3)C[C@H]2O1` yielded a cytotoxicity at 10 µM of -72.7%.

For `O=S1(=O)c2ccccc2C2(CCN(Cc3ccccc3)C2)N1CC1CC1` (stereo unspecified), the cytotoxicity at 10 µM was 16.3%.

For `Cc1csc(NC(=O)c2cnc(C3CCCN3)cn2)n1` (stereo unspecified), the cytotoxicity at 10 µM was -41%.

With `CC(C)(C)CN1CCCC12CCN(S(=O)(=O)c1ccccc1)C2` (stereo unspecified) the cytotoxicity at 10 µM was -67.5%.

`Cc1ccc(O[C@@H]2C[C@H]3CN(c4ncc(F)cn4)CCN3C2)cc1` gave a cytotoxicity at 10 µM of 35.3%.

For `Fc1cccc(N2CCCC3(CN(Cc4ccco4)CCO3)C2)c1` (stereo unspecified), the cytotoxicity at 10 µM was -63.5%.

Work on `Cc1ccc(CN2CCOC3(CCCN(c4cccc(F)c4)C3)C2)o1` (stereo unspecified) yielded a cytotoxicity at 10 µM of -70%.

In the case of `CN(C)CCN1C2(CCN(Cc3nccs3)C2)c2ccccc2S1(=O)=O` (stereo unspecified), the cytotoxicity at 10 µM was -71.8%.

Work on `CC(C)C[C@H](N)C(=O)N1CCSc2ccccc2C1` yielded a cytotoxicity at 10 µM of 0.318%.

In the case of `O=C1COC2(CCN(CC3CC3)CC2)CN1c1ccsc1`, the cytotoxicity at 10 µM was -79.2%.

In the case of `O=C1[C@@H]2CC[C@@H](CN(c3ncnc4ccsc34)C2)N1CC1CC1`, the cytotoxicity at 10 µM was 15.2%.
